RAD54 inh: blocks human RAD54 Holliday junction branch migration | inhibition, % at 10.4 µM | AID 602329 | actives 0.14% (n = 360,000) | Q92698 | FAM/BHQ fluorescence;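 active means mean normalized replicate activity at least 40 and at least half of replicates scoring 40 or more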;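 further: 0% = median of neutral control wells and 100% = median of positive control wells; inhibitors cause a drop in the FAM fluorescence signal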
CAL PDZ FP-1: inhibitors of human CAL PDZ peptide binding; Q9HD26; actives 0.92% (n = 300,000); purified CAL PDZ, TMR-peptide fluorescence polarization, 1 h; inhibition, % at 24.9 µM;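 active means mean inhibition of at least 30% with at least half of replicates also reaching 30%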;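 further: 0% = DMSO neutral control and 100% = excess unlabeled competitor peptide PRC23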
CAL PDZ FP-2: inhibitors of human CAL PDZ peptide binding. purified CAL PDZ, TMR-peptide fluorescence polarization, 1 h. inhibition, % at 20 µM. actives 0.02% (n = 330,000);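 active means highest replicate inhibition of at least 40%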;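 further: plate controls were DMSO neutral control wells for no effect and unlabeled competitor peptide control wells for full effect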
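Read-out basis: mP drop reported as inhibition | Assay system: Tagged CAL PDZ protein CerCALP, purified | Benchmarks: Unlabelled peptide for full inhibition, DMSO wells as neutral | Schedule: 1 h incubation at room temperature before polarization reading | Buffer or medium: Sodium phosphate/NaCl buffer pH 7.4 with TCEP, IgG, Thesit | Doses: Single point, 20 µM | Measured by: Fluorescence polarization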
ERp5 block: ERp5 (human) disulfide isomerase inhibition; ERp5 insulin aggregation, absorbance 650 nm, 90 min; inhibition, % at 9.99 µM; actives 0.05% (n = 350,000); AID 651711;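 active means mean replicate inhibition above about 25%, with every replicate also reaching it, limit read from the data, passing the limit was not always enough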
Target sequence (Q15084 whole entry, looked up): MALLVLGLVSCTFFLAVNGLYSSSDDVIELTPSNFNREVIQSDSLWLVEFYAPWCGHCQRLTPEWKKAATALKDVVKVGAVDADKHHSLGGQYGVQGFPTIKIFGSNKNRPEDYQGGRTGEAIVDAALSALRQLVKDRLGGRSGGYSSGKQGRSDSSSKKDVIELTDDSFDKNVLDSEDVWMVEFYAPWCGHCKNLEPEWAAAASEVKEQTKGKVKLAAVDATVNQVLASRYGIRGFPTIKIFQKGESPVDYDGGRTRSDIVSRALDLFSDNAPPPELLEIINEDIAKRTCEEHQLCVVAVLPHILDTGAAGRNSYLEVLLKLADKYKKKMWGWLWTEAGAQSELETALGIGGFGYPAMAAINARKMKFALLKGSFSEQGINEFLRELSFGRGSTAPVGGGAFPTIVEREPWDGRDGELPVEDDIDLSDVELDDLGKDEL
RAD52 anneal inh: inhibitors of human RAD52 DNA annealing; recombinant RAD52 DNA annealing, FRET fluorescence; inhibition, % at 18.7 µM; actives 0.46% (n = 360,000); P43351;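 active means every replicate showing at least 50% inhibition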
PDI inh: PDI (human) enzyme inhibition. PDI insulin aggregation turbidity, A650, 90 min. inhibition, % at 10 µM. actives 0.052% (n = 350,000);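 active means mean inhibition across replicates of 30% or more, whatever share of single replicates reach that level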
Numbers without * were called inactive; . = no result given. Most compounds without a hit are left out; they make up all but 1% or so of the library.

SMILES | RAD54 inh | CAL PDZ FP-1 | CAL PDZ FP-2 | ERp5 block | RAD52 anneal inh | PDI inh
COc1ccc(S(=O)(=O)N2CCOCC2)cc1C(=O)NCc1ccccc1CN1CCCC1 | -6 | -5 | -2 | 0 | -13 | 12
CC(C)(C)C(=O)NC(=S)Nc1ccc(S(=O)(=O)Nc2nccs2)cc1 | . | 4 | 0 | 6 | -7 | -3
O=C1C=CC(c2ccccc2)(c2ccccc2)CC1 | 6 | 38* | 0 | -1 | 0 | 7
Cc1ccnc(SCC(=O)Nc2sccc2C#N)n1 | -5 | 39* | 0 | 3 | -15 | 1
COc1ccc(OCc2nnc(SCC(=O)Nc3ccccc3C#N)o2)cc1 | -5 | 54* | 0 | 1 | -19 | -6
N#CC(CCc1ccc([N+](=O)[O-])cc1)(CCc1ccc([N+](=O)[O-])cc1)C(N)=O | -9 | 43* | -2 | 0 | -281 | 2
C[C@]12C=CC(=O)C=C1CCC1C2CC[C@@]2(C)C1CCC21OCCO1 (some centres undefined) | 2 | 102* | -1 | 5 | -9 | -1
CC(C)[C@H](NC(=O)c1ccco1)C(=O)OCC(=O)Nc1cccc(F)c1 | . | 69* | -1 | 1 | -10 | 4
C/C(=N\NS(C)(=O)=O)c1ccccc1 | 2 | 94* | -1 | . | . | -1
CCCNC(=O)[C@H]1[C@H](CO)[C@H]2Cn3c(ccc(-c4ccccc4)c3=O)[C@H]2N1CC | 9 | . | . | 0 | -9 | .
CCC(C)(C)NC(=O)C(c1ccc(C)cc1)N(CC1CCCO1)C(=O)CCC(=O)Nc1ccccn1 (centres undefined) | . | . | -1 | 0 | -19 | 9
O=C(Nc1ccc(F)cc1)N1CC(=O)N2[C@H](CO)[C@@H](c3ccc(-c4ccc(F)cc4)cc3)[C@@H]2C1 | . | . | . | -2 | -17 | .
Cc1ccc(-c2ccc([C@H]3[C@@H](CO)N4CCCCN(S(=O)(=O)c5cccc(C)c5)C[C@H]34)cc2)cc1 | 4 | . | . | -6 | 70* | .
N#Cc1cccc(-c2ccc(C3[C@H]4CNC[C@@H]3N4S(=O)(=O)c3ccccc3)cc2)c1 (some centres undefined) | . | . | . | -3 | 17 | .
O=C(C1=C(O)C(=O)N(CCN2CCOCC2)C1c1ccccc1)c1cccs1 (centres undefined) | 2 | 31* | 0 | . | . | 0
CCCN1CCN(S(=O)(=O)c2ccc3c(c2)CCC(=O)N3)CC1 | -8 | 46* | -1 | -1 | 1 | 6
O=C(Cn1ccc([N+](=O)[O-])n1)NCc1nc2ccccc2[nH]1 | . | 44* | -1 | 4 | -1 | 5
FC(F)(F)c1ccccc1NC(=S)N1CCN(c2ccccn2)CC1 | -7 | . | 0 | 3 | -12 | 7
C[C@@H]1CN([C@@H](C)CO)C(=O)c2cc(-c3ccncc3)cnc2O[C@H]1CN(C)C(=O)NC1CCCC1 | -4 | . | . | -6 | -1 | .
COCC(=O)Nc1ccc2c(c1)[C@H]1C[C@@H](CC(=O)N3CCCCC3)O[C@H](CO)[C@H]1O2 | -12 | . | . | . | . | .
Cc1ccc2nc(N(CCCN(C)C)C(=O)CCc3ccccc3)sc2c1 | . | -4 | -4 | 3 | 40 | 8
Cc1cccc(-n2cnc3c(sc4nc(N5CCOCC5)c5c(c43)CCCC5)c2=O)c1 | . | 60* | -3 | 8 | -21 | -11
CCCCN(C)C(=S)Nc1ccc2nc(N3CCN(CC)CC3)cc(C)c2c1 | . | -1 | -2 | -7 | 48 | -2
C[C@H](NC(=O)[C@@H]1[C@@H](CO)[C@@H]2Cn3c(cccc3=O)[C@@H]2N1Cc1cccnc1)c1ccccc1 | 1 | . | . | -1 | -14 | .
COc1ccccc1-c1cn(CC[C@H]2CC[C@@H](NC(=O)NC(C)C)[C@H](CO)O2)nn1 | 6 | . | . | 8 | -16 | .
SMILES | RAD54 inh | CAL PDZ FP-1 | CAL PDZ FP-2 | ERp5 block | RAD52 anneal inh | PDI inh
CC(=O)c1ccc(NC(=O)Cn2cnc(S(=O)(=O)N3CCCC3)c2)cc1 | -10 | 44* | -1 | . | . | -2
Cc1noc(C)c1S(=O)(=O)Nc1ccc2c(c1)C(=O)N([C@H](C)CO)C[C@H](C)[C@H](CN(C)S(=O)(=O)c1ccc(F)cc1)OCCCC[C@H](C)O2 | -9 | . | . | -3 | -72 | .
Cc1cc(C)nc(NC(=O)Cc2ccc(Cl)cc2)c1 | -7 | 33* | -2 | 5 | -4 | 5
COc1ccc(OC)c(/C=C2\NC(=O)NC2=O)c1 | . | 45* | -3 | 6 | -34 | 0
CCn1cc(CN2CCCC(C(=O)Nc3cccc(-c4cc5ccccc5[nH]4)c3)C2)cn1 (centres undefined) | 8 | 51* | 2 | -19 | -4 | 0
N/C(=N\OC(=O)c1ccc2c(c1)OCO2)c1ccncc1 | . | 48* | -1 | -7 | 4 | 1
COc1ccc(CN(C)C[C@H]2Oc3ccc(NC(=O)Nc4ccccc4)cc3C(=O)N([C@H](C)CO)C[C@H]2C)cc1 | -3 | . | . | -9 | 26 | .
O=C1c2cccc3c([N+](=O)[O-])ccc(c23)C(=O)N1Cc1cccnc1 | . | 37* | 1 | 4 | -331 | 9
O=c1[nH]c2ccccc2cc1CN(CC1CCCO1)S(=O)(=O)c1ccccc1 (centres undefined) | -5 | 66* | 0 | -3 | 8 | -22
N/C(=N\c1nc(CSc2ccccn2)cc(=O)[nH]1)Nc1ccc(Cl)cc1Cl | -2 | 78* | 0 | -2 | -16 | -3
C[C@@H]1CN([C@@H](C)CO)C(=O)c2cccc(NC(=O)Nc3ccccc3)c2O[C@H]1CN(C)S(=O)(=O)c1cn(C)cn1 | 4 | . | . | -3 | 6 | .
C[C@H]1CN([C@@H](C)CO)C(=O)c2cc(NS(C)(=O)=O)ccc2O[C@H]1CN(C)CC1CCCCC1 | 3 | . | . | 8 | -11 | .
C[C@H]1CN([C@@H](C)CO)S(=O)(=O)c2ccc(C#Cc3ccccc3)cc2O[C@H]1CN(C)C(=O)CN(C)C | 10 | . | . | 3 | 70* | .
CCc1nc2ccccc2c(C(=O)Oc2cccc3cccnc23)c1C | -3 | 0 | 23 | . | . | 4
CC(C)NC(=O)Nc1ccc2c(c1)C(=O)N([C@@H](C)CO)C[C@@H](C)[C@@H](CN(C)S(=O)(=O)c1ccc(Cl)cc1)O2 | 16 | . | . | 0 | 7 | .
Fc1ccc(Cn2cc(C(=S)N3CCOCC3)c3ccccc32)cc1 | . | 52* | 15 | 7 | -17 | 6
O=C(CCCn1c(=O)[nH]c2cc(Cl)ccc2c1=O)NC1CCCCCCC1 | -4 | 53* | 0 | . | . | -19
C[C@@H]1CN([C@@H](C)CO)C(=O)c2cc(NC(=O)NC3CCCCC3)ccc2O[C@@H]1CN(C)C(=O)Nc1ccc2c(c1)OCO2 | -4 | . | . | -1 | -11 | .
O=C(Nc1ccc(F)cc1)N1CCCCN2[C@H](C1)[C@@H](c1ccc(-c3ccccc3F)cc1)[C@@H]2CO | 2 | . | . | -5 | 55* | .
COc1ccccc1-n1c(=S)[nH]c2c(sc(=S)n2-c2ccccc2C)c1=O | . | 75* | 1 | 0 | 11 | 0
